This is a sample that favours compounds with a hit; in the whole collection about 2.9% have one here.
5HT1a antag: antagonists of human 5-HT1a serotonin receptor. P08908. CHO 5-HT1a Ga15 NFAT-bla reporter, antagonist mode. inhibition, % at 10 µM. 0.68% of 62,000 active. AID 612;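 active = inhibition above the mean of all tested compounds plus 3 SD, cut at about 43% in these data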;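 note: receptor stimulated by 5-CT agonist at 100 nM near EC80; beta-lactamase reporter measured by ratiometric fluorescence of a cleavable substrate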
Target sequence (P08908 whole entry, looked up): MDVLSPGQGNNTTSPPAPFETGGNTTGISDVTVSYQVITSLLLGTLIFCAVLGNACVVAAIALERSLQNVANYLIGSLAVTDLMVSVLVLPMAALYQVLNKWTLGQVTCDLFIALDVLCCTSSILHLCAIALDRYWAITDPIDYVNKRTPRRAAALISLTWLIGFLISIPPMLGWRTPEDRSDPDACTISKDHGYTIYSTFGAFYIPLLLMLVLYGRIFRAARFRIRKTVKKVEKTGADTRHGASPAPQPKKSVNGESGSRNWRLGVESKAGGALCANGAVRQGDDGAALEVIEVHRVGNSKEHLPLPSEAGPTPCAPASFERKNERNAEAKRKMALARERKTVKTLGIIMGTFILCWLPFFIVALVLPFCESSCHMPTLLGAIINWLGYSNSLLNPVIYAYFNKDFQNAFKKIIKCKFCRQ
S1P3 ag: S1P3 (human) receptor agonism; Q99500; S1P3 NFAT-BLA reporter cells, FRET ratio; relative to 1 µM S1P, basal subtracted; activation, % at 4.5 µM; 0.1% of 60,000 active; AID 373;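 active = activation above the screen-wide mean plus 3 SD, cut at about 4.5% in these data, passing the limit was not always enough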
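material = human S1P3 NFAT-BLA reporter CHO cells | schedule = 4 h compound at 37 °C, 2 h substrate at RT | measured by = fluorescent BLA substrate, ex 405 nm, em 460/535 nm ratio | controls = 1 µM S1P reference | replication = primary once, confirmation triplicate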
5HT1a ag: 5-HT1a (human) receptor agonism; 0.56% of 65,000 active; P08908; AID 567; CHO 5-HT1a Ga15 NFAT-bla reporter, FRET ratio; 0% basal, 100% maximal reference agonist; activation, % at 10 µM;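 active = activation above the screen-wide mean activation plus 3 SD, cut at about 19% in these data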;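 note: 0% = DMSO wells and 100% = 5-CT at EC100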
HTR1E antagonist: blocks the human 5-HT1E serotonin receptor | CHO 5-HT1E Ga15 NFAT-bla reporter, FRET, antagonist | inhibition, % at 6 µM | 0.99% of 65,000 active | AID 571;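 active = inhibition above a set limit, the mean inhibition across every tested compound plus 3 SD, cut at about 29% in these data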;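 note: signal is the 460 over 535 nm emission ratio of beta-lactamase substrate; 0% = agonist plus DMSO wells and 100% = wells without agonist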
5HT1E ag: agonists of human 5-HT1E serotonin receptor | CHO 5-HT1E Ga15 NFAT-bla reporter, FRET; 0% DMSO wells, 100% control agonist wells | activation, % at 6 µM | 0.69% of 65,000 active | AID 574;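 active = activation above a set limit, the screen-wide mean activation plus 3 SD, cut at about 8.5% in these data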;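 note: 100% = positive control agonist at 1 µM giving full maximal response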
S1P1 ag-PAM: S1P1 (human) agonism or agonism potentiation; P21453; S1P1 CRE-bla cells, forskolin, beta-lactamase FRET, potentiator mode; S1P1 agonist co-added at EC20, 2 nM; 100% = saturating reference agonist, 0% = basal; activation, % at 9.5 µM; 0.57% of 56,000 active; AID 449;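 active = activation above a cutoff set at the mean activation of all tested compounds plus 3 SD, cut at about 54% in these data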;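 note: forskolin at 4 µM as EC80 and the EC20 agonist is SEW2871; 100% = SEW2871 at its EC100 plus forskolin at EC80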
Active calls of the source: *; x = no result shown.

SMILES | 5HT1a antag | S1P3 ag | 5HT1a ag | HTR1E antagonist | 5HT1E ag | S1P1 ag-PAM
CCn1c(SCC(=O)c2cc(C)n(-c3ccc(C(=O)OC)cc3)c2C)nnc1-c1cccnc1 | -4 | 0 | 2 | -7 | 1 | -8
CCn1nnc(-c2ccccc2NC(=O)C(F)(F)F)n1 | -1 | -1 | 1 | 3 | 1 | -10
COCCCn1c(SCC(=O)n2c(C)c(C)c3ccccc32)nnc1-c1ccoc1C | 8 | -1 | -1 | 2 | -1 | 4
COc1cccc(N2CCN(c3ncnc4c3cnn4-c3ccc(C)cc3C)CC2)c1 | 48* | -3 | 3 | 69* | 3 | 6
CCS(=O)(=O)N1CCN(Cc2nc3ccccc3c(=O)[nH]2)CC1 | -2 | x | -1 | -8 | 0 | x
Cc1ccc(Oc2ccc(S(=O)(=O)N3CCOCC3)cc2C(N)=O)c(-n2nc3ccccc3n2)c1 | 18 | -1 | 2 | 39* | 0 | 0
CCCCn1c(CN2CCN(c3cccc(Cl)c3)CC2)nc2c1c(=O)n(C)c(=O)n2C | -12 | 1 | 2 | -8 | 2 | -3
O=C(CSc1nnnn1-c1ccccc1)Nc1nsc(-c2ccccc2)n1 | 7 | -1 | -1 | 9 | 0 | x
COc1cc(C)c(S(=O)(=O)N2CCCC2)cc1C | 5 | 0 | -1 | 1 | 0 | -14
CC1(C)Cc2c(c(N3CCOCC3)nc3sc(-c4ccc(C(=O)O)o4)c(N)c23)CO1 | 2 | -1 | 1 | 14 | 0 | 1
CCOC(=O)N1CCN(CC(O)c2ccc3cc[nH]c3c2)CC1 (stereo not given) | 2 | 23 | 1 | 2 | -1 | -5
CCN(CCCNC(=O)CN(C)S(=O)(=O)c1ccc2c(c1)CCC(=O)N2)c1cccc(C)c1 | 11 | 0 | 0 | -2 | -1 | 2
Cc1cc(NC(=O)Cc2cccs2)nn1CC(=O)NCc1ccco1 | 7 | -1 | -3 | 7 | 16* | -2
CCOC(=O)c1ccc(NS(=O)(=O)c2cc(C)ccc2OC)cc1 | -1 | -1 | 2 | -2 | 1 | 14
Cn1c(C(=O)N(Cc2ccccc2)Cc2cccs2)cc2sccc21 | 43* | -1 | 0 | 9 | 0 | -11
Cc1cccc(-c2nnc3n2N=C(c2ccccc2Br)CS3)c1 | 16 | -1 | -5 | 31* | 2 | 33
Oc1c(Cl)cc(Cl)cc1Sc1cc(Cl)cc(Cl)c1O | x | 1 | -1 | 5 | 0 | 132*
CCOC(=O)N1CCC(NC(=O)c2cccc3c2C(=O)N(Cc2cccnc2)C3)CC1 | -8 | 0 | -1 | 0 | 0 | 0
OC(CNCCc1ccc(Cl)cc1)COCc1ccco1 (stereo not given) | 4 | 0 | 0 | 4 | 9.5* | 3
c1ccc(CC2CCN(c3nc(N4CCOCC4)nc(N4CCOCC4)n3)CC2)cc1 | 17 | -1 | -2 | -2 | 1 | x
Oc1c(C(Nc2ccccn2)c2ccccn2)ccc2cccnc12 (stereo not given) | 48* | 0 | -2 | 43* | 0 | 12
COc1ccc(NC(=O)Cn2cccc2)cc1Cl | 3 | 0 | 141* | 6 | -1 | 0
COc1ccc(NC(=O)COC(=O)c2cnccn2)cc1Cl | -8 | 0 | -2 | 4 | 1 | 9
Cc1cc(NC(=O)CSc2nc3ccccc3c(=O)n2C2CCCC2)no1 | 58* | 0 | 0 | 65* | 1 | x
Cc1ccc(N2C(=O)CC(N3CCN(C4CCc5ccccc5C4)CC3)C2=O)cc1 (stereo not given) | 14 | -2 | 20* | 9 | 0 | 8
SMILES | 5HT1a antag | S1P3 ag | 5HT1a ag | HTR1E antagonist | 5HT1E ag | S1P1 ag-PAM
Cc1ccc(C(=O)OCc2nnc(-c3ccccc3)o2)o1 | 8 | -1 | -2 | 0 | 0 | -2
COc1cc(OC)c(OC)cc1CNC1CCCCCC1 | 8 | -2 | 33* | 18 | 0 | -9
COc1cc(NC(=O)c2cc3c(C)nc4ccccc4c3o2)cc(OC)c1OC | 0 | -1 | 5 | 11 | 0 | -24
Cc1cc(C(=O)CSc2nnc(C3COc4ccccc4O3)n2C)c(C)n1-c1ccc(F)cc1 (stereo not given) | 28 | 4 | -3 | 30* | 0 | 29
COc1ccc2[nH]c3c(N4CCN(Cc5ccc6c(c5)OCO6)CC4)ncnc3c2c1 | x | -2 | 2 | 29* | -1 | -10
Cc1nn(C)c(C)c1S(=O)(=O)N(CC(=O)Nc1ccc2c(c1)OCO2)c1ccc(C(C)C)cc1 | 0 | 0 | 1 | 0 | 0 | -2
CC(=O)c1c(C)[nH]c(C(=O)N2CCc3ccccc32)c1C | -2 | 0 | 0 | -4 | 1 | -7
